The source of these data is ChEMBL document CHEMBL4732065 (Eur J Med Chem, 2021).

Experiment [1] addresses T1, Cytochrome P450 1B1 (Homo sapiens, UniProt Q16678).
T1 sequence (Q16678 whole entry): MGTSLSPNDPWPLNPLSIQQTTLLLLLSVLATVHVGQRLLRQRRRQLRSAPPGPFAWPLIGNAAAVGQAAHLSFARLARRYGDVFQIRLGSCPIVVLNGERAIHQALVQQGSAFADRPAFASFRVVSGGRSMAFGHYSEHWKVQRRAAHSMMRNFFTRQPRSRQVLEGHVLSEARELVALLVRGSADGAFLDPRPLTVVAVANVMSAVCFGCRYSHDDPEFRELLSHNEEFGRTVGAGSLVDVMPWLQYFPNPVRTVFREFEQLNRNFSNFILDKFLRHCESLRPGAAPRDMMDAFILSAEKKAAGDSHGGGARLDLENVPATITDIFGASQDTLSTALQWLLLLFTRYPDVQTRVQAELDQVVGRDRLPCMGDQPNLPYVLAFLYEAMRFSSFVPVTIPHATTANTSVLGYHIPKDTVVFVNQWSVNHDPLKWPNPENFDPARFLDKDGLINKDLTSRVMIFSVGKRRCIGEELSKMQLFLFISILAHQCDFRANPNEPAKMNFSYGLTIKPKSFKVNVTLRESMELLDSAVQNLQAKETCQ
Nature of the experiment: Inhibition of recombinant human CYP1B1 using 7-ethoxyresorufin as substrate after 35 mins in presence of NADP+ by EROD assay. The gist of the method: (§1)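 Recombinant human CYP1 Supersomes co-expressing P450 reductase; 20 fmol CYP1B1, 10 fmol CYP1A1 or 60 fmol CYP1A2 per well. Incubated at 37 °C (1B1 35 min, 1A1 15 min, 1A2 50 min).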

Experiment [2] addresses T2, Cytochrome P450 1A1 (Homo sapiens, UniProt P04798).
T2 sequence (P04798 whole entry): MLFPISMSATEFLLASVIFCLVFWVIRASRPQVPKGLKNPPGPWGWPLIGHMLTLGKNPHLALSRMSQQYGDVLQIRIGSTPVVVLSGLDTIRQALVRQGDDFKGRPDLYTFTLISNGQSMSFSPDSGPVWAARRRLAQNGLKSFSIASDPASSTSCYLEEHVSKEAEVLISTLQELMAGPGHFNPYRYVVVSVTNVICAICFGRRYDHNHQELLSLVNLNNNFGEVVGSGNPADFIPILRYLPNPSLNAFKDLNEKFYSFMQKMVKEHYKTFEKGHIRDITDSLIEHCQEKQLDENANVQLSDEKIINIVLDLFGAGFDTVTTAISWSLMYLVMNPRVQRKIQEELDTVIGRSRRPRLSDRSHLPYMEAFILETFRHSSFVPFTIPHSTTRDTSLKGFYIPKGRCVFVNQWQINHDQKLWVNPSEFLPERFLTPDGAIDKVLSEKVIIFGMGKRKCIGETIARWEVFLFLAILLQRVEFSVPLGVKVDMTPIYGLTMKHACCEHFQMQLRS
Put plainly: Inhibition of recombinant human CYP1A1 using 7-ethoxyresorufin as substrate after 15 mins in presence of NADP+ by EROD assay. The experiment is classed as ADME. A digest of the protocol: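 Recombinant human CYP1 Supersomes co-expressing P450 reductase; 20 fmol CYP1B1, 10 fmol CYP1A1 or 60 fmol CYP1A2 per well. Incubated at 37 °C (1B1 35 min, 1A1 15 min, 1A2 50 min). Stopped with cold methanol; fluorescence read at 544/590 nm; triplicates.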

Experiment [3] addresses T3, Cytochrome P450 1A2 (Homo sapiens, UniProt P05177).
T3 sequence (P05177 whole entry): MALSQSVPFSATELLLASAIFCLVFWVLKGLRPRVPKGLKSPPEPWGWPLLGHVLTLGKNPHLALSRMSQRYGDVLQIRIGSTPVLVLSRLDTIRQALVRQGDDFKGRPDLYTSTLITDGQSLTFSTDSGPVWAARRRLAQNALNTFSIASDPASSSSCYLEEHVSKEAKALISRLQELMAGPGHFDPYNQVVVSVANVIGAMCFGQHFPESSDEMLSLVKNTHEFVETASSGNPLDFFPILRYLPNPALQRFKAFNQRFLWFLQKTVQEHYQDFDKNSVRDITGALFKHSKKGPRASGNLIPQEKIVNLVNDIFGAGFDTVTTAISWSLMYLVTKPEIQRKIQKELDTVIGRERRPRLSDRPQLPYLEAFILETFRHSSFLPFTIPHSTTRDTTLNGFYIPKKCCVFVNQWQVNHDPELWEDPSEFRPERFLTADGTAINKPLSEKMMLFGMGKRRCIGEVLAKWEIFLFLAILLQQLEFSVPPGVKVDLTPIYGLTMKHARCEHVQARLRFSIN
Put plainly: Inhibition of recombinant human CYP1A2 using 7-ethoxyresorufin as substrate after 50 mins in presence of NADP+ by EROD assay. The experiment is classed as ADME. A digest of the protocol: as §1

Experiment [4] is filed under the species Homo sapiens. Nature of the experiment: Selectivity index, ratio of IC50 for recombinant human CYP1A1 to IC50 for recombinant human CYP1B1.
The species entered for experiment [5] is Homo sapiens. Put plainly: Selectivity index, ratio of IC50 for recombinant human CYP1A2 to IC50 for recombinant human CYP1B1.

Usually IC50 stands for the concentration that gives 50% inhibition. Take `COc1ccc(OC)c2c1c(OC)cc1c(=O)cc(-c3c[nH]c4ccccc34)oc12`: the results for the half-maximal inhibitory concentration (IC50) in experiment [1], in experiment [2] and in experiment [3] were 4.1 nM, 16.5 nM and more than 1000 nM, respectively. Besides, the Ratio IC50 in experiment [4] was 4; in experiment [5], more than 244.
For the compound `COc1ccc(OC)c2c1c(OC)cc1c(=O)cc(-c3cccnc3Br)oc12`, the IC50 in experiment [1] is 63.9 nM; in experiment [2], 60.7 nM; in experiment [3], 966 nM. The Ratio IC50 is 0.9 in experiment [4] and 15.1 in experiment [5].
`COc1ccc(OC)c2c1c(OC)cc1c(=O)cc(-c3ccnnc3)oc12`: the IC50 in experiment [1] is 2 nM; in experiment [2], 126 nM; in experiment [3], more than 1000 nM. The Ratio IC50 in experiment [4] was 62.9; in experiment [5] it was more than 500.
For `COc1ccc(OC)c2c1c(OC)cc1c(=O)cc(-c3cccs3)oc12`, the figures for the IC50 in experiment [1], in experiment [2] and in experiment [3] were 4.8 nM, 4.4 nM and 40.4 nM, respectively. Moreover, the Ratio IC50 came to 0.9 in experiment [4] and 8.4 in experiment [5].
Take `COc1ccc(OC)c2c1c(OC)cc1c(=O)cc(-c3ccccn3)oc12`: the IC50 in experiment [1] amounted to 0.6 nM; in experiment [2], 5.4 nM; in experiment [3], 108 nM. The Ratio IC50 in experiment [4] is 9; in experiment [5] it was 179.
For the compound `COc1ccc(OC)c2c1c(OC)cc1c(=O)cc(-c3cccc(C)n3)oc12`, the IC50 in experiment [1] was found to be 1.2 nM; in experiment [2] it was 19.9 nM; in experiment [3], 148 nM. Also, the Ratio IC50 in experiment [4] amounted to 16.6; in experiment [5], 124.
On to `COc1ccc(OC)c2c1c(OC)cc1c(=O)cc(-c3ccc(Br)cn3)oc12`, for which the IC50 stood at 1.3 nM in experiment [1], 38.9 nM in experiment [2] and 623 nM in experiment [3]. Besides, the Ratio IC50 came to 29.9 in experiment [4] and 479 in experiment [5].
With `COc1ccc(OC)c2c1c(OC)cc1c(=O)cc(-c3ccc4[nH]ncc4c3)oc12`, the IC50 is 2 nM in experiment [1], 1.6 nM in experiment [2] and more than 1000 nM in experiment [3]. The Ratio IC50 in experiment [4] is 0.8; in experiment [5], more than 500.
Regarding `COc1ccc(OC)c2c1c(OC)cc1c(=O)cc(-c3ccc4ccccc4n3)oc12`, the IC50 in experiment [1] was 1 nM; in experiment [2] it was 118 nM; in experiment [3] it was more than 1000 nM. Moreover, the Ratio IC50 in experiment [4] is 118; in experiment [5], more than 1000.
On to `COc1ccc(OC)c2c1c(OC)cc1c(=O)cc(-c3ccnc(F)c3)oc12`, for which the IC50 in experiment [1] was found to be 0.93 nM; in experiment [2], 38.9 nM; in experiment [3], 518 nM. Further, the Ratio IC50 in experiment [4] was determined as 41.8; in experiment [5], 557.
For the compound `COc1ccc(OC)c2c1c(OC)cc1c(=O)cc(-c3cccc(N4CCN(C)CC4)c3)oc12`, the IC50 in experiment [1], in experiment [2] and in experiment [3] was more than 1000 nM each time.
Turning to `COc1ccc(OC)c2c1c(OC)cc1c(=O)cc(-c3ccnc(O)c3)oc12`, the results for the IC50 in experiment [1], in experiment [2] and in experiment [3] were 61.5 nM, 232 nM and more than 1000 nM, respectively. The Ratio IC50 in experiment [4] is 3.8; in experiment [5], more than 16.3.
The like results for `COc1ccc(OC)c2c1c(OC)cc1c(=O)cc(-c3cncc(C(=O)O)c3)oc12` were, in that order, 30.1 nM, 85.8 nM, more than 1000 nM, 2.9 and more than 33.2.
Regarding `COc1ccc(OC)c2c1c(OC)cc1c(=O)cc(-c3ccc4cc[nH]c4c3)oc12`, the IC50 is 0.95 nM in experiment [1], 142 nM in experiment [2] and more than 1000 nM in experiment [3]. For the same compound, the Ratio IC50 was 149 in experiment [4] and more than 1050 in experiment [5].
For the compound `COc1ccc(OC)c2c1c(OC)cc1c(=O)cc(-c3ccc(O)nc3)oc12`, the IC50 in experiment [1] is 658 nM; in experiment [2], more than 1000 nM; in experiment [3], more than 1000 nM. Moreover, the Ratio IC50 in experiment [4] and in experiment [5] was more than 1.5 each time.
As for `COc1ccc(OC)c2c1c(OC)cc1c(=O)cc(-c3cccnc3O)oc12`, the IC50 was more than 1000 nM in experiment [1], 152 nM in experiment [2] and more than 1000 nM in experiment [3].
Regarding `COc1ccc(OC)c2c1c(OC)cc1c(=O)cc(-c3ccncc3)oc12`, the IC50 was found to be 1.2 nM in experiment [1], 40.4 nM in experiment [2] and 200 nM in experiment [3]. Besides, the Ratio IC50 came out at 33.7 in experiment [4] and 166 in experiment [5].
For the compound `COc1ccc(OC)c2c1c(OC)cc1c(=O)cc(-c3cccc(F)n3)oc12`, the IC50 in experiment [1] is 0.38 nM; in experiment [2], 2.3 nM; in experiment [3], 668 nM. Further, the Ratio IC50 in experiment [4] turned out to be 6.1; in experiment [5], 1760.
On the same counts, the results for `COc1ccc(OC)c2c1c(OC)cc1c(=O)cc(-c3cccc(N)n3)oc12` are 6.5 nM, 56.8 nM, more than 1000 nM, 8.7 and more than 154.
With `COc1ccc(OC)c2c1c(OC)cc1c(=O)cc(-c3ccc4[nH]cnc4c3)oc12`, the IC50 in experiment [1] is 15.6 nM; in experiment [2] it was 42.4 nM; in experiment [3], more than 1000 nM. Further, the values for the Ratio IC50 in experiment [4] and in experiment [5] were 2.7 and more than 64.1, respectively.
In the case of `COc1ccc(OC)c2c1c(OC)cc1c(=O)cc(-c3ccncc3N)oc12`, the IC50 in experiment [1] is 24.8 nM; in experiment [2], 31.6 nM; in experiment [3] it was more than 1000 nM. Further, the Ratio IC50 in experiment [4] was 1.3; in experiment [5], more than 40.3.
As for `COc1ccc(OC)c2c1c(OC)cc1c(=O)cc(-c3cccc(N4CCOCC4)c3)oc12`, the IC50 was 14.9 nM in experiment [1], 132 nM in experiment [2] and more than 1000 nM in experiment [3]. The results for the Ratio IC50 in experiment [4] and in experiment [5] were 8.9 and more than 67.1, respectively.
As to `COc1ccc(OC)c2c1c(OC)cc1c(=O)cc(-c3ccc(N)cn3)oc12`, the IC50 in experiment [1] is 6 nM; in experiment [2], 66.6 nM; in experiment [3], more than 1000 nM. Besides, the Ratio IC50 was 11.1 in experiment [4] and more than 167 in experiment [5].
For the compound `COc1ccc(OC)c2c1c(OC)cc1c(=O)cc(-c3ccnc(Cl)c3)oc12`, the IC50 in experiment [1] was 1.1 nM; in experiment [2] it was 91.6 nM; in experiment [3] it was more than 1000 nM. Moreover, the figures for the Ratio IC50 in experiment [4] and in experiment [5] were 83.3 and more than 909, respectively.
Turning to `COc1ccc(OC)c2c1c(OC)cc1c(=O)cc(-c3cccc(O)n3)oc12`, the figures for the half-maximal inhibitory concentration (IC50) in experiment [1], in experiment [2] and in experiment [3] were 7.7 nM, 323 nM and more than 1000 nM, respectively. The Ratio IC50 in experiment [4] is 41.9; in experiment [5] it was more than 130.
In the case of `COc1ccc(OC)c2c1c(OC)cc1c(=O)cc(-c3cccnc3)oc12`, the IC50 is 1 nM in experiment [1], 7.6 nM in experiment [2] and 117 nM in experiment [3]. The Ratio IC50 is 7.6 in experiment [4] and 117 in experiment [5].
Consider `COc1ccc(OC)c2c1c(OC)cc1c(=O)cc(-c3ccc(N4CCN(C)CC4)cc3)oc12`, for which the IC50 in experiment [1], in experiment [2] and in experiment [3] was more than 1000 nM in each case.
